# Results pooled from the literature.
# Sialidase-2: Sialidase-2 (Homo sapiens, UniProt Q9Y3R4)
# ACHE: Acetylcholinesterase (ACHE, Homo sapiens, UniProt P22303)
# FABP4: Fatty acid-binding protein, adipocyte (FABP4, Homo sapiens, UniProt P15090)
SMILES,target,assay,test system,conditions,endpoint,value
CC1=C(CO)C(=O)O[C@@H]([C@@H](C)[C@H]2CC[C@H]3[C@@H]4C[C@H]5O[C@]56[C@@H](O)C=CC(=O)[C@]6(C)[C@H]4CC[C@]23C)C1,"Importin subunit beta-1 (KPNB1, Homo sapiens, UniProt Q14974, C158A)","binding, MST",,,Kd,90400 nM
CC(C)(C)CN[C@H]1[C@H]([C@H](O)[C@H](O)CO)OC(C(=O)O)=C[C@@H]1O,Sialidase-2,"enzyme activity, inhibitor",,,IC50,120000 nM
Cn1c(=O)n(CCCCN2CCC3(CC2)OCc2ccccc23)c2ccccc21,"Transporter (Slc6a2, Rattus norvegicus, UniProt Q63380)","ligand displacement, radioligand",,cell membranes,Ki,232 nM
CC(C)c1cc2c(c(O)c1O)[C@@]1(C(=O)O)CCCC(C)(C)[C@@H]1CC2,ACHE,"enzyme activity, inhibitor",,,Ki,0.58 nM
CCCCOP(=O)(O)C(C)=O,"1-deoxy-D-xylulose-5-phosphate synthase (dxs, Escherichia coli, UniProt P77488)","enzyme activity, inhibitor",,,Ki,3000 nM
O=c1cc(CSc2ccc(N=Cc3ccc(Br)cc3)cc2)occ1O,ACHE,"enzyme activity, inhibitor",,,Ki,907 nM
Cc1cn([C@H]2[C@H]([C@H](O)[C@H](O)CO)OC(C(=O)O)=C[C@@H]2O)nn1,Sialidase-2,"enzyme activity, inhibitor",,,IC50,80000 nM
CC(C)c1cc2c(c(O)c1O)[C@@]13CCCC(C)(C)[C@@H]1[C@H](OC3=O)[C@H]2O,ACHE,"enzyme activity, inhibitor",,,Ki,0.23 nM
Cc1c(-c2cccnc2)c2ccccc2n1CCCCC(=O)O,FABP4,"ligand displacement, fluorescence",,,Kd,3260 nM
O=C(O)C(F)(F)C(F)(F)C(F)(F)C(F)(F)C(F)(F)C(F)(F)C(F)(F)C(F)(F)C(F)(F)F,FABP4,"ligand displacement, fluorescence",,,Ki,1350 nM
CC(=O)c1c(C)c2cnc(Nc3ccc(C4CCN(CCS(C)(=O)=O)CC4)cn3)nc2n(C2CCCC2)c1=O,"Cytochrome P450 2C8 (CYP2C8, Homo sapiens, UniProt P10632)","enzyme activity, inhibitor","human, liver microsomes",,IC50,> 10000 nM
Cc1ccccc1C=Nc1ccc(SCc2cc(=O)c(O)co2)cc1,ACHE,"enzyme activity, inhibitor, Ellman",,,IC50,5300 nM
O=C(O)C(F)(F)C(F)(F)C(F)(F)C(F)(F)C(F)(F)C(F)(F)C(F)(F)F,FABP4,"ligand displacement, fluorescence",,,Ki,1820 nM
